Compound activity deposited in PubChem BioAssay by several laboratories.
Sampled rows, rich in hits. Any-hit rate of the full collection: about 2%.
ATG4B inh: inhibitors of human ATG4B cysteine protease; AID 504462; Q9Y4P1; ATG4B cleavage of LC3-PLA2, NBD-HPC fluorescence, 1 h; 340,000 tested, 0.51% active; inhibition, % at 8.33 µM; in the data active means inhibition above about 40%
Target sequence (Q9Y4P1 whole entry, looked up): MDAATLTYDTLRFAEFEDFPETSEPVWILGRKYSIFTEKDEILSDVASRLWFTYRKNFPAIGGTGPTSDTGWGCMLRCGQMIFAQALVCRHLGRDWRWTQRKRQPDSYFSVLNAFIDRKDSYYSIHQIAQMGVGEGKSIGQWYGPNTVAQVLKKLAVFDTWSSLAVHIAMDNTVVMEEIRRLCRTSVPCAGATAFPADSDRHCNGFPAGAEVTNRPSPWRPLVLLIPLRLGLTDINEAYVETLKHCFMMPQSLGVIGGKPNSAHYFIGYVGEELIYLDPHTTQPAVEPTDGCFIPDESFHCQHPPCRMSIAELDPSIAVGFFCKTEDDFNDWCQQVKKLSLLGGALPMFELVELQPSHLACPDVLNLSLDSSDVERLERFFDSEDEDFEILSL
HNF4A DNA FP: change in binding of human HNF4 alpha to DNA | HNF4a-FITC DNA binding, fluorescence polarization, 1 h | activity change, % at 10 µM | 360,000 tested, 0.3% active | AID 1224865; in the data active means activity change above about 30%, passing the limit was not always enough
CSN deneddyl inh: blocks human CSN-mediated cullin deneddylation; Q92905; Purified CSN, SCF-Nedd8-OG deneddylation, fluorescence polarization; inhibition, % at 12.5 µM; 360,000 tested, 0.38% active;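 active means pattern-corrected inhibition above about 35%, with an unprinted fluorescence ratio check between 0.5 and 1.5, limit read from the data, passing the limit was not always enough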;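 further: 0% = enzyme with substrate and 100% = substrate without enzyme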
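Schedule: reaction 90 min, room temperature / Assay system: HEK293T-derived human Csn5 enzyme / Input: Csn5 at 0.24 nM final / Measure: inhibition of Csn5 cleavage, % / Control set: substrate-only high control, full reaction low control / Technique: fluorescence polarization of the substrate / Buffer or medium: Tris/NaCl/DTT buffer, pH 7.5 / Reagent: SCFSkp2-Nedd8OG substrate at 10 nM final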
SENP1 inh: blocks the human SENP1 SUMO protease catalytic domain; Q9P0U3; recombinant SENP1 catalytic domain, CyPet-SUMO1-YPet FRET cleavage; inhibition, % at 10 µM; 360,000 tested, 0.21% active; AID 624204;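 active means inhibition at least 30% at 10 µM, raw YFP signal under a set limit, fluorescence ratio 0.5 to 1.5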;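 further: 0% = enzyme with DMSO and 100% = no enzyme wells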
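Material – human SENP1 catalytic domain · Input – SENP1 enzyme, 20 pM final · Compound dosing – single concentration of 10 µM compound, 0.5% DMSO final · Timing – enzyme reaction for 50 min at room temperature, dark · Measured by – FRET fluorescence in CFP and YFP emission channels · Control set – no-enzyme wells low, DMSO-plus-enzyme wells high control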
Rpn11 inh: inhibitors of human proteasome Rpn11. 360,000 tested, 0.59% active. inhibition, % at 20 µM. O00487. human 26S proteasome, Ub4-pepOG fluorescence polarization; 20S core pre-blocked with epoxomicin. AID 588493;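 active means inhibition at 20 µM, scaled to each plate's controls, above about 33%, limit read from the data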
TPT1 inh: inhibitors of Candida albicans tRNA 2'-phosphotransferase TPT1. 300,000 tested, 0.81% active. AID 1962. inhibition, % at 5 µM. recombinant caTPT1, FP RNA substrate dephosphorylation;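 active means inhibition above the mean of all tested compounds plus 3 SD, set per screening campaign, cut at about 24% in these data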;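 further: plate controls were DMSO alone for no effect and ferristatin control at 100 nM for full effect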
An asterisk follows results filed as active.

How did CC(=O)Nc1sc(N/N=C/c2ccccc2)nc1-c1ccc(C)cc1 do in these assays?
ATG4B inh: -10; HNF4A DNA FP: -3; CSN deneddyl inh: 1; SENP1 inh: -1; Rpn11 inh: 1; TPT1 inh: 0

What do the screens show for `CN(/N=C/c1ccncc1)c1cnn(-c2ccc(F)c(Cl)c2)c(=O)c1Cl`?
ATG4B inh: 7; HNF4A DNA FP: -2; CSN deneddyl inh: 44*; SENP1 inh: -1; Rpn11 inh: 22; TPT1 inh: -4

What do the screens show for `CCCCn1cc(SCC(=O)O)c2ccccc21`?
ATG4B inh: -14; HNF4A DNA FP: -5; CSN deneddyl inh: 59*; SENP1 inh: -1; Rpn11 inh: 0; TPT1 inh: -3

How did COCOc1ccc(C=O)c(O)c1 do in these assays?
ATG4B inh: -22; HNF4A DNA FP: 7; CSN deneddyl inh: 3; SENP1 inh: 2; Rpn11 inh: 9; TPT1 inh: -4

What do the screens show for `O=c1[nH]c(C(Cl)Cl)nc2sc3c(c12)CCN(Cc1ccccc1)C3`?
ATG4B inh: 17; HNF4A DNA FP: -18; CSN deneddyl inh: -4; SENP1 inh: -27; Rpn11 inh: -45; TPT1 inh: 10

How did CCN1CCc2c(sc(NC(=S)NC(=O)c3ccccc3)c2C#N)C1 do in these assays?
ATG4B inh: -17; HNF4A DNA FP: 9; CSN deneddyl inh: 48*; SENP1 inh: -18; Rpn11 inh: 19; TPT1 inh: 28*

How did O=C(NCCN1CCC(n2c(=O)[nH]c3ccccc32)CC1)c1cccc2c1-c1ccccc1C2=O do in these assays?
HNF4A DNA FP: 1; CSN deneddyl inh: 49*; SENP1 inh: -2

What do the screens show for `C=CCn1c2ccccc2c2nnc(SCC(=O)OC)nc21`?
HNF4A DNA FP: 2; CSN deneddyl inh: -2; SENP1 inh: 1; Rpn11 inh: 1

Results for CCC(=O)N1CCC1(C)C(=O)Nc1ccc2scnc2c1 (stereo not given) ?
HNF4A DNA FP: 3; CSN deneddyl inh: -4; SENP1 inh: -1; Rpn11 inh: -4

What do the screens show for `Cc1ccc(-c2nn(-c3ccccc3)cc2C=C2SC(=S)N(CCS(=O)(=O)O)C2=O)cc1`?
HNF4A DNA FP: -29; CSN deneddyl inh: 47*; SENP1 inh: -39; Rpn11 inh: 31

What do the screens show for `Oc1c(C=C2N=c3ccccc3=N2)sc(=S)n1-c1ccc2ccccc2c1`?
ATG4B inh: -10; HNF4A DNA FP: 4; CSN deneddyl inh: -6; SENP1 inh: -15; Rpn11 inh: 6; TPT1 inh: 4

What do the screens show for `O=[N+]([O-])c1ccc(N2CCN(Cc3ccccc3)CC2)c2c1no[n+]2[O-]`?
HNF4A DNA FP: -12; CSN deneddyl inh: -6; SENP1 inh: 36*; Rpn11 inh: -34

Results for CCC(C)[C@H](NC(=O)OC(C)(C)C)C(=O)NCC1CCC(C(=O)N[C@@H](Cc2ccccc2)C(=O)O)CC1 (stereo not given in full) ?
ATG4B inh: -7; HNF4A DNA FP: -4; CSN deneddyl inh: 3; SENP1 inh: 2; Rpn11 inh: 0; TPT1 inh: -5

What do the screens show for `CCOC(=O)CN1C(=O)S/C(=C\c2ccc(-c3ccc(C(=O)O)c(Cl)c3)o2)C1=O`?
ATG4B inh: 9; HNF4A DNA FP: -8; CSN deneddyl inh: 21; SENP1 inh: -24; Rpn11 inh: -2; TPT1 inh: 9

What do the screens show for `C[C@H](CO)N1C[C@H](C)[C@H](CN(C)C(=O)c2ccccc2)OCc2cnnn2CCCC1=O`?
HNF4A DNA FP: 0; CSN deneddyl inh: 9; SENP1 inh: -3; Rpn11 inh: -3

How did CCOC(=O)C1=C(O)/C(=C/c2ccc(-c3ccccc3C(=O)O)o2)SC1=Nc1ccc(C)cc1 do in these assays?
ATG4B inh: -1; HNF4A DNA FP: 58*; CSN deneddyl inh: 50*; SENP1 inh: -34
